In ChEMBL document CHEMBL4177764 (J Med Chem, 2018):
Calls of active or inactive are those of the source.

What was measured:
Assay type in all cases: cell-based
[1] = target: Signal transducer and activator of transcription 3 (Homo sapiens) (UniProt P40763); test: Inhibition of STAT3 phosphorylation at Y705 in human CHLA20 cells at 250 nM after 6 to 48 hrs in presence of ABCB1 inhibitor tariquidar by immunoblot method
[2] = target: Focal adhesion kinase 1 (Homo sapiens) (UniProt Q05397); test: Induction of PTK2 degradation in human KARPAS299 cells at 0.01 to 1 uM after 16 hrs by immunoblot method
[3] = target: Signal transducer and activator of transcription 3 (Homo sapiens) (UniProt P40763); test: Inhibition of STAT3 phosphorylation at Y705 in human Kelly cells at 250 nM after 6 to 48 hrs by immunoblot method
[4] = target: T1, ALK tyrosine kinase receptor (Homo sapiens, UniProt Q9UM73); test: Induction of ALK degradation in human Kelly cells assessed as decrease in ALK phosphorylation at Y1507 at 250 nM after 6 to 48 hrs by immunoblot method
[5] = target: T1, ALK tyrosine kinase receptor; test: Induction of ALK degradation in human CHLA20 cells assessed as decrease in ALK phosphorylation at Y1507 at 250 nM after 6 to 48 hrs in presence of ABCB1 inhibitor tariquidar by immunoblot method
[6] = target: T2, Aurora kinase A (Homo sapiens) (UniProt O14965); test: Induction of aurora A degradation in human Kelly cells at 10 to 160 nM after 16 hrs by immunoblot method
T2 sequence (whole entry): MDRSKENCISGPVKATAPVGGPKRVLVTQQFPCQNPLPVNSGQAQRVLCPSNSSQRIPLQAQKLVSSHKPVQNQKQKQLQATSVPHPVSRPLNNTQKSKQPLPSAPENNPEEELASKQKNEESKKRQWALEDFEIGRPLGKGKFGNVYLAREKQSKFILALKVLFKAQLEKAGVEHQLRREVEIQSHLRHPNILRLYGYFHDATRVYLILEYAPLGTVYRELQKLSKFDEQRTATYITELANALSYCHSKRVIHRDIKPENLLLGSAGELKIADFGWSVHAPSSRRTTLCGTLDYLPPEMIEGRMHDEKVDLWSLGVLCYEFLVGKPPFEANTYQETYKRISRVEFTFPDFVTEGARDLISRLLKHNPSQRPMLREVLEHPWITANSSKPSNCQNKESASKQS
Outline: (§1)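 Kelly and CHLA20 neuroblastoma cells were treated with dose titrations for 16 h, then Aurora A was detected by immunoblot. CHLA20 cells were always co-treated with 125 nM tariquidar, an ABCB1 inhibitor.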

[7] = target: T2, Aurora kinase A (Homo sapiens); test: Induction of aurora A degradation in human NCI-H3122 cells at 0.01 to 1 uM after 16 hrs by immunoblot method
Outline: (§2)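 H3122 (EML4-ALK NSCLC) and Karpas 299 (NPM-ALK ALCL) cells were exposed to dose titrations for 16 h. ALK and Aurora A levels were then assessed by immunoblot.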

[8] = target: T2, Aurora kinase A (Homo sapiens); test: Induction of aurora A degradation in human KARPAS299 cells at 0.01 to 1 uM after 16 hrs by immunoblot method; outline: as §2
[9] = target: T2, Aurora kinase A (Homo sapiens); test: Induction of aurora A degradation in human CHLA20 cells at 10 to 160 nM after 16 hrs by immunoblot method; outline: as §1

Chain of Signal transducer and activator of transcription 3 (Homo sapiens) (P40763 whole entry): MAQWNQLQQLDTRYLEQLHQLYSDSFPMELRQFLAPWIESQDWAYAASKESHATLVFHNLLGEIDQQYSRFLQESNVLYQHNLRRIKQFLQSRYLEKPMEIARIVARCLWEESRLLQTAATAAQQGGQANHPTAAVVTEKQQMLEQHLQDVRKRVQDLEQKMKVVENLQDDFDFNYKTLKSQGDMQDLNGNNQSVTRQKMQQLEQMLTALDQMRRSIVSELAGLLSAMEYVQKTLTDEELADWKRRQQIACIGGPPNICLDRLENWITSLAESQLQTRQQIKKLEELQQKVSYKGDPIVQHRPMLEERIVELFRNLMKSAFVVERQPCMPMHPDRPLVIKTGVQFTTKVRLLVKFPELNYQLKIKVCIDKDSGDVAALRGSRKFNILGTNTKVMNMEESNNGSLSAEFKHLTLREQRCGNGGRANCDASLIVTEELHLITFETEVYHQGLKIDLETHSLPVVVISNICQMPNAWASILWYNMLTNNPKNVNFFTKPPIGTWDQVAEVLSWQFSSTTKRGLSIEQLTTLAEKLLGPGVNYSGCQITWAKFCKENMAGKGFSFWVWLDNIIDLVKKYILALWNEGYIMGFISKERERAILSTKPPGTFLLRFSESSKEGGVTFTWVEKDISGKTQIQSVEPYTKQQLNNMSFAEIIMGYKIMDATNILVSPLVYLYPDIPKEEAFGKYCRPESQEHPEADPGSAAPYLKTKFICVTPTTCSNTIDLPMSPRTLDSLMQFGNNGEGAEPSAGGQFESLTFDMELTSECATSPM
Chain of Focal adhesion kinase 1 (Homo sapiens) (Q05397 2-1052 limits assumed): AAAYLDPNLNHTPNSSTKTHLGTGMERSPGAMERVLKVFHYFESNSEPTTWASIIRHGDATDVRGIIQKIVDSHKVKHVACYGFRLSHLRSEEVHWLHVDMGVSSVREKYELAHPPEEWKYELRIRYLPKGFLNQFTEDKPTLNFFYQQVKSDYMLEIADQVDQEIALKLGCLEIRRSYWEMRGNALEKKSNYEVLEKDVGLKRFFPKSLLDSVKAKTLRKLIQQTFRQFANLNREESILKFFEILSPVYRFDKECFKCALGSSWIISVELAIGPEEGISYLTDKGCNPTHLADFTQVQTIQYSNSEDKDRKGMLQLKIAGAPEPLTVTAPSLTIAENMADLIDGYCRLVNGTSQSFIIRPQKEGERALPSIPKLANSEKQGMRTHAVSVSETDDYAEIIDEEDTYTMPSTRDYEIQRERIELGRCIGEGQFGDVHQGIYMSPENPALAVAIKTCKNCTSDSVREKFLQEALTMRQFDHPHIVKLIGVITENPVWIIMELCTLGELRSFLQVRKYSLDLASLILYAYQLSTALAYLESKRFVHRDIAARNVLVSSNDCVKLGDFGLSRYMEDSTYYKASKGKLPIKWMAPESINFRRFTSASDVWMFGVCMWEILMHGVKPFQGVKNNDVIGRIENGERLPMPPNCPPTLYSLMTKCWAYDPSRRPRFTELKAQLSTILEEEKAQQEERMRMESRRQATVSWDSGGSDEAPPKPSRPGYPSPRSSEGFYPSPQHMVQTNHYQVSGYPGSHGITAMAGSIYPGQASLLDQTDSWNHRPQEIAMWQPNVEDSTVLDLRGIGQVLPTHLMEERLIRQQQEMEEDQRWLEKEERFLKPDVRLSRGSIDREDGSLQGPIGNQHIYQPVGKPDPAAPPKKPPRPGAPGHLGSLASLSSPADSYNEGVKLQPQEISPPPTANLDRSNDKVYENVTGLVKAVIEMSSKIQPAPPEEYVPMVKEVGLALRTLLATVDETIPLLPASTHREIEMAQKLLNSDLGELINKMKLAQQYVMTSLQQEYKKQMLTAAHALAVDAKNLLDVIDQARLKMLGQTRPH
T1 sequence (Q9UM73 19-1620 limits assumed): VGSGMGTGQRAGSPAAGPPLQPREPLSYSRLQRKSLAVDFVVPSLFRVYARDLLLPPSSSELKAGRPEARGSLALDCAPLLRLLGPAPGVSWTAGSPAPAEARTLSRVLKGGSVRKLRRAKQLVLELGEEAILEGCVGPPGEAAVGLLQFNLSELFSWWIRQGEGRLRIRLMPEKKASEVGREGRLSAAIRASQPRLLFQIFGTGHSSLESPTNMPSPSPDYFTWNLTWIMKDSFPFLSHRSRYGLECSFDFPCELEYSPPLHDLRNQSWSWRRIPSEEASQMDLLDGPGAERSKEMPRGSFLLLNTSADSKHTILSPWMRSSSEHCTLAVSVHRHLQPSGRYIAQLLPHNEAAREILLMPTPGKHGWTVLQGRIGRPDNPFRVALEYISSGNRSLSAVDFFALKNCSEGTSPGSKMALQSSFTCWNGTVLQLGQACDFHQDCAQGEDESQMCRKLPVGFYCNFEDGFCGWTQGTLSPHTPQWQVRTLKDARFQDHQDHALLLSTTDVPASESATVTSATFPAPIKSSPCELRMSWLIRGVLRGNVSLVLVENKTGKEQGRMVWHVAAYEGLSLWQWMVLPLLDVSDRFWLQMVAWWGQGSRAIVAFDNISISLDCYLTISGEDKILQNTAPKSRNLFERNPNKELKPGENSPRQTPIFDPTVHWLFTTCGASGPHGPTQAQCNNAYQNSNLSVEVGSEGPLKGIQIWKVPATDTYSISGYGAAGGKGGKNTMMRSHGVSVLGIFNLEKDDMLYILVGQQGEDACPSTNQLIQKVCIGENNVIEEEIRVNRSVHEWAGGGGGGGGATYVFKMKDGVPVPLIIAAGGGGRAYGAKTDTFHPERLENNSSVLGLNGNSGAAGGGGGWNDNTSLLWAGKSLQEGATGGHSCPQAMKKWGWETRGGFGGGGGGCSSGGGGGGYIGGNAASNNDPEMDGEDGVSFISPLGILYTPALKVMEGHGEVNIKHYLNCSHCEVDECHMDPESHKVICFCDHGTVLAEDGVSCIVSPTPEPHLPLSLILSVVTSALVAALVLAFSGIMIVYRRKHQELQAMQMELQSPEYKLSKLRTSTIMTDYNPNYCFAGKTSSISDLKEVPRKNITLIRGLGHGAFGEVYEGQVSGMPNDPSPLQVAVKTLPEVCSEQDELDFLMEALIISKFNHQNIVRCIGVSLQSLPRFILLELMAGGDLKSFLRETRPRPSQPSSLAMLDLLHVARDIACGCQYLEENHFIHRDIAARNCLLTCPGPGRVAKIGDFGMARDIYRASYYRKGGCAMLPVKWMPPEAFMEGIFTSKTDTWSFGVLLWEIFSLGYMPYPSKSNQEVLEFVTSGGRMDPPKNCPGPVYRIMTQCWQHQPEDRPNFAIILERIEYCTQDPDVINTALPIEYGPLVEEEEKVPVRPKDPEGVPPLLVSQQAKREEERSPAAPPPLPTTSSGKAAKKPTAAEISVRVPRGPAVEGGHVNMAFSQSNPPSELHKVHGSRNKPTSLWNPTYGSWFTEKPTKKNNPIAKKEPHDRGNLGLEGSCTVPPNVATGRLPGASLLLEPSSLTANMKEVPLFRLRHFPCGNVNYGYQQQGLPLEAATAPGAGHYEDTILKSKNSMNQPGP

Cc1cc(Nc2ncc(Cl)c(Nc3ccccc3S(=O)(=O)C(C)C)n2)c(OC(C)C)cc1C1CCN(CCOCCOCCNC(=O)CNc2cccc3c2C(=O)N(C2CCC(=O)NC2=O)C3=O)CC1 (stereo not given)
active: inhibition [1] | Activity [2] | inhibition [3] | Activity [4] | Activity [5]

COc1cc(N2CCN(CCOCCOCCNC(=O)CNc3cccc4c3C(=O)N(C3CCC(=O)NC3=O)C4=O)CC2)ccc1Nc1ncc(Cl)c(Nc2ccccc2S(=O)(=O)C(C)C)n1 (stereo not given)
active: Activity [6] | Activity [7] | Activity [8] | Activity [9] | Activity [2]
